Laboratory results published in ChEMBL document CHEMBL1124370 (1989).
Activity calls are given as the source filed them. The rule behind the calls is not given here.

Assays:
Rattus norvegicus [1] = test: […] inhibition of sorbitol accumulation in rat sciatic nerves at 10e-5 M concentration; type: functional, Sciatic nerve
In short: (§1)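 Sciatic nerves were taken from male Sprague-Dawley rats (200–250 g) after CO2 euthanasia. Nerves were incubated 3 h at 37 °C under 95% air/5% CO2 in Hank's salts buffer, pH 7.4, with 50 mM glucose and (0–5)×10^-5 M compound, in triplicate. Nerve sorbitol was measured spectrofluorometrically in duplicate, and the read-out was % inhibition of sorbitol accumulation.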

Rattus norvegicus [2] = test: In vivo inhibition of galactitol accumulation in the sciatic nerves of rat at a dose of 4 mg/kg/day; type: functional; settings: Sciatic nerve
[3] = target: Aldo-keto reductase family 1 member B1 (Bos taurus) (UniProt P16116); test: Inhibition of aldose reductase in partially purified bovine lens preparation at 10e-6 M.
In short: (§2)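 Aldose reductase partially purified from bovine lens, with the final chromatographic step of the earlier preparation omitted. Assay run in duplicate with test compound at 1 × 10^-6 M or 1 × 10^-7 M. Reported as % inhibition of enzymatic activity.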

Rattus norvegicus [4] = test: […] inhibition of sorbitol accumulation in rat sciatic nerves at 5*10e-6 M concentration; type: functional, Sciatic nerve; settings: in the assay text read “In vitro” for “In vivo”
In short: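 Sciatic nerves from male Sprague-Dawley rats (200–250 g), removed after CO2 euthanasia, incubated ex vivo for 3 h at 37 °C under 95% air/5% CO2 in Hank's salts buffer, pH 7.4, with 50 mM glucose and 5 × 10^-6 M test compound. Triplicate incubations; nerve sorbitol measured in duplicate by spectrofluorometric assay. Reported as % inhibition of sorbitol accumulation.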

Rattus norvegicus [5] = test: In vivo inhibition of galactitol accumulation in the diaphragm of rat at a dose of 4 mg/kg/day; type: functional
Rattus norvegicus [6] = test: In vivo inhibition of sorbitol accumulation in rat sciatic nerves at 10e-6 M concentration; type: functional, Sciatic nerve; in short: as §1
[7] = target: Aldo-keto reductase family 1 member B1 (Bos taurus) (UniProt P16116); test: Inhibition of aldose reductase in partially purified bovine lens preparation at 10e-7 M concentration; in short: as §2
Rattus norvegicus [8] = test: In vivo inhibition of galactitol accumulation in the diaphragm of rat at a dose of 100 mg/kg/day; type: functional
Rattus norvegicus [9] = test: In vivo inhibition of galactitol accumulation in the sciatic nerves of rat at a dose of 100 mg/kg/day; NS=not significant; type: functional, organism-based; settings: Sciatic nerve
Rattus norvegicus [10] = test: […] inhibition of sorbitol accumulation in rat sciatic nerves at 10e-6 M concentration; NS=not significant; type: functional; settings: Sciatic nerve; in short: as §1
Rattus norvegicus [11] = test: In vivo inhibition of galactitol accumulation in the diaphragm of rat. at a dose of 48 mg/kg/day; NS =not significant; type: functional, organism-based
Rattus norvegicus [12] = test: In vivo inhibition of galactitol accumulation in the sciatic nerves of rat at a dose of 48 mg/kg/day; NS=not significant; type: functional, organism-based; settings: Sciatic nerve
Rattus norvegicus [13] = test: […] inhibition of sorbitol accumulation in rat sciatic nerves at 10e-5 M concentration; NS=not significant; type: functional; settings: Sciatic nerve; in short: as §1
Rattus norvegicus [14] = test: In vivo inhibition of galactitol accumulation in the sciatic nerves of rat at a dose of 46 mg/kg/day; NS=not significant; type: functional, organism-based; settings: Sciatic nerve
Rattus norvegicus [15] = test: In vivo inhibition of galactitol accumulation in the diaphragm of rat at a dose of 46 mg/kg/day; NS =not significant; type: functional, organism-based
Rattus norvegicus [16] = test: In vivo inhibition of galactitol accumulation in the diaphragm of rat at a dose of 67 mg/kg/day; NS =not significant; type: functional, organism-based
[17] = target: Aldo-keto reductase family 1 member B1 (Bos taurus) (UniProt P16116); test: […] inhibition of aldose reductase in partially purified bovine lens preparation at 10e-7 M concentration
In short: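 Enzyme partially purified from bovine lens by a published method, with the final chromatographic step omitted. Test compound was added at 1×10^-6 or 1×10^-7 M. Assays were run in duplicate, and the read-out was % inhibition of enzymatic activity.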

Rattus norvegicus [18] = test: In vivo inhibition of galactitol accumulation in the sciatic nerves of rat at a dose of 67 mg/kg/day; NS=not significant; type: functional, organism-based; settings: Sciatic nerve
Rattus norvegicus [19] = test: In vivo inhibition of galactitol accumulation in the diaphragm of rat at a dose of 105 mg/kg/day; NS=not significant; type: functional, organism-based
Rattus norvegicus [20] = test: In vivo inhibition of galactitol accumulation in the sciatic nerves of rat at a dose of 105 mg/kg/day; NS=not significant; type: functional, organism-based; settings: Sciatic nerve
Rattus norvegicus [21] = test: In vivo inhibition of galactitol accumulation in the sciatic nerves of rat at a dose of 25 mg/kg/day; type: functional; settings: Sciatic nerve
Rattus norvegicus [22] = test: In vivo inhibition of sorbitol accumulation in rat sciatic nerves at 5*10e-5 M concentration; type: functional, Sciatic nerve; settings: in the assay text read “In vitro” for “In vivo”; in short: as §1
Rattus norvegicus [23] = test: In vivo inhibition of galactitol accumulation in the sciatic nerves of rat at a dose of 75 mg/kg/day; type: functional; settings: Sciatic nerve
Rattus norvegicus [24] = test: In vivo inhibition of galactitol accumulation in the diaphragm of ratat a dose of 75 mg/kg/day; type: functional
Rattus norvegicus [25] = test: In vivo inhibition of galactitol accumulation in the diaphragm of rat. at a dose of 25 mg/kg/day; NS =not significant; type: functional, organism-based
Rattus norvegicus [26] = test: In vivo inhibition of galactitol accumulation in the sciatic nerves of rat at a dose of 50 mg/kg/day; NS=not significant; type: functional, organism-based; settings: Sciatic nerve
Rattus norvegicus [27] = test: In vivo inhibition of galactitol accumulation in the diaphragm of rat. at a dose of 50 mg/kg/day; NS=not significant; type: functional, organism-based
Rattus norvegicus [28] = test: In vivo inhibition of galactitol accumulation in the sciatic nerves of rat at a dose of 100 mg/kg/day; type: functional; settings: Sciatic nerve
Rattus norvegicus [29] = test: In vivo inhibition of galactitol accumulation in the diaphragm of rat at a dose of 48 mg/kg/day; type: functional

`O=C1NC(=O)[C@@]2(CCOc3ccc(F)cc32)N1` [SORBINIL] was tested, and the Inhibition (Rattus norvegicus [1]) was 96%, the inhibition in vivo at 4 mg/kg/day (Rattus norvegicus [2]) was 55% and the inhibition [3] was 45%. For the same molecule, the Inhibition (Rattus norvegicus [4]) was 74%, the inhibition in vivo at 4 mg/kg/day (Rattus norvegicus [5]) was 69% and the Inhibition (Rattus norvegicus [6]) was 27%. It also gave an inhibition [7] of 10%.
In the case of `COc1ccc2c(C(=O)N(CC(=O)O)C(=O)N(C)C)cccc2c1C(F)(F)F`, the Inhibition (Rattus norvegicus [1]) was 34%, the inhibition in vivo at 100 mg/kg/day (Rattus norvegicus [8]) was 21% and the inhibition (Rattus norvegicus [9]) was “inactive”. The inhibition [3] was 3% and the inhibition (Rattus norvegicus [10]) was “inactive”.
For `CCCOC(=O)N(CC(=O)O)C(=O)c1cccc2c(C(F)(F)F)c(OC)ccc12`, the Inhibition (Rattus norvegicus [1]) was 62%, the inhibition (Rattus norvegicus [11]) was “inactive” and the inhibition (Rattus norvegicus [12]) was “inactive”. For the same molecule, the inhibition [3] was 90%, the inhibition (Rattus norvegicus [10]) was “inactive” and the inhibition [7] was 81%.
`COc1ccc2c(C(=O)N(CC(=O)O)C(=O)OC(C)C)cccc2c1C(F)(F)F` was tested, and the inhibition (Rattus norvegicus [13]) was “inactive”, the inhibition (Rattus norvegicus [14]) was “inactive” and the inhibition [7] was 35%. The inhibition (Rattus norvegicus [15]) was “inactive”.
For `COc1ccc2c(C(=O)N(CC(=O)O)C(=O)OCc3ccccc3)cccc2c1C(F)(F)F`, the Inhibition (Rattus norvegicus [1]) was 28%, the inhibition (Rattus norvegicus [16]) was “inactive” and the inhibition [17] was 66%. The inhibition [3] was 89%, the inhibition (Rattus norvegicus [18]) was “inactive” and the inhibition (Rattus norvegicus [10]) was “inactive”.
For `COc1ccc2c(C(=O)N(CC(=O)O)C(=O)OCC(C)(C)C)cccc2c1C(F)(F)F`, the Inhibition (Rattus norvegicus [1]) was 37%, the inhibition (Rattus norvegicus [19]) was “inactive” and the inhibition [3] was 64%. For the same molecule, the inhibition (Rattus norvegicus [20]) was “inactive”, the Inhibition (Rattus norvegicus [6]) was 28% and the inhibition [7] was 18%.
In the case of `COc1ccc2c(C(=O)N(C)CC(=O)O)cccc2c1C(F)(F)F`, the Inhibition (Rattus norvegicus [1]) was 74%, the inhibition in vivo at 25 mg/kg/day (Rattus norvegicus [21]) was 33% and the Inhibition (Rattus norvegicus [22]) was 89%. The inhibition [3] was 86%, the inhibition in vivo at 75 mg/kg/day (Rattus norvegicus [23]) was 56% and the inhibition in vivo at 75 mg/kg/day (Rattus norvegicus [24]) was 27%. The inhibition (Rattus norvegicus [25]) was “inactive”, the Inhibition (Rattus norvegicus [6]) was 27% and the inhibition [7] was 57%.
`COc1ccc2c(C(=O)N(CC(=O)O)C(=O)c3ccccc3)cccc2c1C(F)(F)F` was tested, and the Inhibition (Rattus norvegicus [1]) was 31%, the inhibition (Rattus norvegicus [26]) was “inactive” and the inhibition [3] was 62%. For the same molecule, the inhibition (Rattus norvegicus [27]) was “inactive”, the Inhibition (Rattus norvegicus [6]) was 40% and the inhibition [7] was 15%.
`COc1ccc2c(C(=O)N(CC(=O)O)C(C)=O)cccc2c1C(F)(F)F` was tested, and the Inhibition (Rattus norvegicus [1]) was 62%, the inhibition in vivo at 100 mg/kg/day (Rattus norvegicus [8]) was 39% and the inhibition [3] was 91%. For the same molecule, the inhibition in vivo at 100 mg/kg/day (Rattus norvegicus [28]) was 36%, the Inhibition (Rattus norvegicus [6]) was 40% and the inhibition [7] was 61%.
For `COC(=O)N(CC(=O)O)C(=O)c1cccc2c(C(F)(F)F)c(OC)ccc12`, the Inhibition (Rattus norvegicus [1]) was 58%, the inhibition [3] was 97% and the inhibition (Rattus norvegicus [10]) was “inactive”. The inhibition [7] was 82% and the inhibition in vivo at 48 mg/kg/day (Rattus norvegicus [29]) was 54%.
